Compound activity as filed in PubChem BioAssay.
The list is not random: actives were taken first. Their share in the collection is about 1.5%.
CHRM4 agonist: human M4 muscarinic receptor agonists, primary screen, CHO-K1 cells, Fluo-8 calcium fluorescence. Muscarinic acetylcholine receptor M4 (Homo sapiens), P08173. CHO-K1 hM4/Gqi5; vehicle 0%, full acetylcholine response 100%. activation, % at 3 µM. hit rate 0.14% among 360,000;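 active = activation above the run mean over all test wells plus 3 SD, cut at about 32% in these data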;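 also: peak over basal fluorescence ratio per well then scaled between controls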
CHRM4 antagonist: human M4 muscarinic receptor antagonists, primary screen, CHO cells, Fluo-8 calcium fluorescence; Muscarinic acetylcholine receptor M4 (Homo sapiens), P08173; CHO-hM4 cells, ACh EC80; inhibition, % at 3 µM; hit rate 0.73% among 360,000;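 active = inhibition above its plate's cutoff, the mean inhibition of sample wells plus 3 SD, cut at about 27% in these data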
V1R ag counter: agonists of human V1a receptor, primary screen, counter-screen for OXTR agonist project, fluorescence, CHO-V1R cells. Fluo-8 calcium fluorescence, agonist mode; 0% DMSO, 100% 3 nM vasopressin. activation, % at 3 µM. hit rate 0.25% among 320,000;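 active = activation above the mean activation of all tested compounds plus 3 SD, per screening run, cut at about 20% in these data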;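 also: signal is peak over basal fluorescence ratio across a 100 second FLIPR read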
OXTR potentiator: human OXTR potentiators, primary screen, fluorescence, CHO-OTR cells, Fluo-8 calcium; Fluo-8 calcium fluorescence, potentiator mode; 0% = oxytocin EC15, 100% = EC100; activation, % at 3 µM; hit rate 0.061% among 320,000; AID 2445, 2010;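 active = activation above that plate's cutoff, the mean activation of tested compounds plus 3 SD, cut at about 6.6% in these data, passing the limit was not always enough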
Target sequence (P30559 whole entry, looked up): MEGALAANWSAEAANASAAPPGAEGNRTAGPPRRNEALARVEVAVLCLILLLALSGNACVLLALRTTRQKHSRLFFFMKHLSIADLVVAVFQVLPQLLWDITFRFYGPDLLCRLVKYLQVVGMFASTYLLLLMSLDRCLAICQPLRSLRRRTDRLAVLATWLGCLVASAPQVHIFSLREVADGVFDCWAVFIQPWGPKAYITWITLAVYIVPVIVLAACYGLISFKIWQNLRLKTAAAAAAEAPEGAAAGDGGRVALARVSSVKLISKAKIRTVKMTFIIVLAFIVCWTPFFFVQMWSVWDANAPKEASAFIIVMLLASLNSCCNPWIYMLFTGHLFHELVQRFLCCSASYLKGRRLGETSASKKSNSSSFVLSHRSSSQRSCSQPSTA
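Assay system: CHO cell line stably expressing human OTR | Also added: Oxytocin at about EC15, sub-maximal agonist stimulus | Times: Compound 6 min at room temperature before oxytocin, 100 s read | Measured by: Fluo-8 intracellular calcium fluorescence, ex 470-495, em 515-575 nm | Controls: EC15 oxytocin alone as 0%, 75 nM oxytocin as 100%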
M4 PAM: human M4 muscarinic receptor positive allosteric modulators, primary screen, CHO-K1 cells, Fluo-8 calcium fluorescence. Muscarinic acetylcholine receptor M4 (Homo sapiens), P08173. CHO-K1 hM4/Gqi5, ACh EC20; 0% = ACh EC20, 100% = maximal ACh. activation, % at 3 µM. hit rate 0.4% among 360,000;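 active = activation above its plate's cutoff, the mean activation of sample wells plus 3 SD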
OXTR agonist: human OXTR agonists, primary screen, fluorescence, CHO-OTR cells, Fluo-8 calcium | Oxytocin receptor (Homo sapiens), P30559 | Fluo-8 calcium fluorescence; normalized: DMSO 0%, oxytocin 100% | activation, % at 3 µM | hit rate 0.32% among 320,000 | AID 2435, 2010;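 active = activation above the mean of all tested compounds plus 3 SD, cutoff set per screening run, cut at about 20% in these data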;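 also: peak over basal fluorescence ratio from a 100 s FLIPR kinetic read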
Hits are given with their value; i = inactive; nt = no result given.

SMILES | CHRM4 agonist | CHRM4 antagonist | V1R ag counter | OXTR potentiator | M4 PAM | OXTR agonist
Cc1ccc(NC(=O)c2cncc(Br)c2)c([N+](=O)[O-])c1 | i | i | i | i | 23 | i
CC(C)[N+]1(C)[C@@H]2CC[C@@H]1CC(OC(=O)C(CO)c1ccccc1)C2 (stereo partly specified) | nt | nt | i | i | nt | i
COc1ccc(/C=C(/C#N)C(=O)Nc2cc(C)ccc2C)cc1C(=O)O | i | i | i | i | 29 | i
N#Cc1cc(C(=O)Cc2ccccc2)c[nH]1 | i | i | i | i | i | i
CCN1CCCC1CNC(=O)c1ccc(Sc2ccccc2Cl)c([N+](=O)[O-])c1 (stereo unspecified) | i | 97 | i | i | i | i
COc1cccc(NC(=O)CN(C)C(=O)Cn2c(=O)oc3ccccc32)c1 | i | i | i | i | i | i
O=C1N/C(=N\S(=O)(=O)Cc2ccccc2)S/C1=C/c1cc([N+](=O)[O-])ccc1O | 50 | i | 63 | i | i | 43
COc1ccc(S(=O)(=O)N(CC(=O)NCCC(C)C)c2ccccc2)cc1OC | i | i | i | i | 25.2 | i
CCCCN(CCCC)c1cn[nH]c(=O)c1Cl | i | 43 | i | i | i | i
CN(C)CCNc1ncnc2c1ncn2[C@H]1CN(Cc2ccc(Cl)cc2)C[C@@H](CO)O1 | i | i | nt | nt | i | nt
CC/C(=C(/CC)c1ccc(O)cc1)c1ccc(O)cc1 | i | 50.6 | i | i | i | i
COc1cc(OC)cc(OC2(C)CCN(Cc3ccc(OC(C)C)cc3)C2)c1 (stereo unspecified) | i | 53 | nt | nt | i | nt
O=C(Nc1ccccc1)Nc1ccc2nnsc2c1 | i | 30.3 | i | i | i | i
CCN(CC)CCC#CC(O)(c1ccccc1)c1ccccc1 | i | 84 | i | i | i | i
N#CNC(=Nc1cccc(C(F)(F)F)c1)SCc1ccc(C(=O)O)cc1 | i | 38 | i | i | i | i
CN1CCN(C2=Cc3ccccc3Sc3cc(F)c(Cl)cc32)CC1 | i | 29 | i | i | i | i
COC(=O)c1cc2ccc(OC)cc2c2cc(OC)c(OC)cc12 | i | i | i | i | i | i
COc1ccc(S(=O)(=O)N2CC3CCCN3c3cc(C(F)(F)F)ccc32)cc1 (stereo unspecified) | i | i | i | i | i | i
O=[N+]([O-])c1cccc(COc2ccc(CN3CCCC3)cc2)c1 | i | 28 | nt | nt | i | nt
C/C(=N\NC(=O)c1ccc(Cn2cc(Br)cn2)o1)c1ccc(NC(=O)c2ccoc2C)cc1 | i | i | nt | nt | i | nt
c1nc(C2CCCCC2)cc2cc3c(cc12)OCO3 | i | i | i | i | i | i
Cc1ccc(NC(=S)NCC2CCCO2)cc1 (stereo unspecified) | i | i | i | i | 26 | i
COc1ccc(S(=O)(=O)N2CCN(C(=O)CCCN3C(=O)NC4(CCCC4)C3=O)CC2)cc1 | i | i | nt | nt | i | nt
O=C(NCCCN1CCOCC1)c1ccc(Sc2ccc(F)cc2)c([N+](=O)[O-])c1 | i | i | i | i | i | i
O=C1C=CC(=O)N1c1ccccc1N1C(=O)C=CC1=O | i | i | nt | nt | i | nt
SMILES | CHRM4 agonist | CHRM4 antagonist | V1R ag counter | OXTR potentiator | M4 PAM | OXTR agonist
Cn1c(CNc2ccc(Cl)cc2)nc2ccccc21 | i | i | i | i | i | i
COc1ccc(CCNC(=O)c2cc(-c3ccc(C)cc3O)n[nH]2)cc1OC | i | i | i | i | i | i
CCCCNC(=O)C1c2ccccc2Oc2ccccc21 | i | i | i | i | i | i
O=C(OCn1ncc(Cl)c(Cl)c1=O)c1ccc(F)cc1 | nt | nt | i | i | nt | i
Cc1cccc(-[n+]2c(C)cc(C)c3c(=O)[nH]c(=O)[nH]c32)c1 | i | i | i | i | i | i
C#CC[N+]1(CC#Cc2ccccc2)CCCCC1 | i | i | i | i | i | i
